Source: PubChem BioAssay (Broad Institute)
Compounds with a hit are over-represented: about 2.9% of the library has one in this group of screens.
Cneo AK release: causes C. neoformans cell lysis; lysis activity, % at 15 µM; adenylate kinase release luminescence, 4 h; normalised: neutral wells 0, clomiphene wells 100; 360,000 tested, 0.2% active;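 active = mean lysis activity across replicates of at least 80%, whatever share of replicates individually reach that level; inactive = mean lysis activity below 80%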
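Test system: log-phase Cryptococcus neoformans yeast cells; Quantity: yeast cell density of 5 × 10^6 cells/mL; Buffer or medium: YPD; Doses: single compound concentration per well; Timing: 4 h at 37 °C static, read 1 h later; Measured by: AK luminescence; Read-out basis: lysis from increased AK signal; Control set: Clomiphene as positive control.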
GSIS activator: GLuc luminescence reporter in INS-1E cells, primary screen for activators of glucose-dependent secretion of insulin; INS-1E GLuc reporter insulin secretion, 2-3 h; activation, % at 16.6 µM; 370,000 tested, 0.61% active; AID 743287;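 active = lowest replicate activation of at least 40%, so every replicate reaches that level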
CDK5 p35 inh: inhibitors of human CDK5/p35 kinase | 330,000 tested, 0.01% active | inhibition, % at 10 µM | Q00535+Q15078 | AID 488839 | Recombinant CDK5/p35, ADP-Glo luminescence, 60 min;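 active = highest replicate inhibition of at least 50% and at least 75% of replicates reaching 50%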
Target sequence (Q00535 whole entry, looked up): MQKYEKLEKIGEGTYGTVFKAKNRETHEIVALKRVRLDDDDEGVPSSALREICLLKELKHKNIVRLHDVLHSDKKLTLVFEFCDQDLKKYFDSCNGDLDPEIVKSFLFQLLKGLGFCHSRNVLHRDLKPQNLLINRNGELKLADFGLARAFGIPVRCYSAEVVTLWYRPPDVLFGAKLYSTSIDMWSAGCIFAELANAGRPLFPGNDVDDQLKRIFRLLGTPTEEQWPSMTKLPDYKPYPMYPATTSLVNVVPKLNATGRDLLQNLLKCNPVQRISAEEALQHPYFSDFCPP
Target sequence (Q15078 whole entry, looked up): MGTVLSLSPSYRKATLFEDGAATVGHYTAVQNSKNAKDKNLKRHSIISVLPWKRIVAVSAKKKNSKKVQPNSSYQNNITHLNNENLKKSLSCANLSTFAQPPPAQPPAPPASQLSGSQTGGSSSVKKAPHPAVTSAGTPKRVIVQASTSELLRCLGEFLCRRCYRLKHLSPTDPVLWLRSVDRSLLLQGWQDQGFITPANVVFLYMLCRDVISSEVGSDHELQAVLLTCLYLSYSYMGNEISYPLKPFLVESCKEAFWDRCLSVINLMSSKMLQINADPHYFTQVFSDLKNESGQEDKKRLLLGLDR
PAX8 reporter: PAX8 transcriptional activity inhibition | RMG-I TPO-luciferase reporter, SteadyGlo, 24 h | inhibition, % at 12.6 µM | 360,000 tested, 1.2% active | AID 652154;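 active = mean replicate inhibition at least 60% with every replicate also reaching 60%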;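 also: luciferase light reporting Pax8 driven TPO promoter activity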
dFosB activator: enhances mouse delta FosB homodimer DNA binding. purified delta FosB, TAMRA-CDK5 oligo fluorescence polarization; percent of positive-control signal above neutral wells. activation, % at 25 µM. 340,000 tested, 0.99% active. AID 493131;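 active = mean activation above about 17%, with every replicate also reaching it, limit read from the data, passing the limit was not always enough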
HIV Env fusion: inhibitors of HIV Env-mediated cell fusion; HeLa-JRFL Env/CEM21 cell fusion, luciferase; inhibition, % at 12.3 µM; 360,000 tested, 1.1% active;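 active = mean replicate inhibition score of at least 50 and every replicate individually at or above 50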
Hits are given with their value; - = inactive; ? = inconclusive; . = no result shown; ! = repeats disagree.

SMILES | Cneo AK release | GSIS activator | CDK5 p35 inh | PAX8 reporter | dFosB activator | HIV Env fusion
C[C@H](CO)N1C[C@H](C)[C@H](CN(C)C(=O)Nc2ccccc2)Oc2ncc(-c3ccc(F)cc3)cc2C1=O | - | - | . | . | . | -
COc1ccc(Cl)cc1C(=O)NNC(=S)NC(=O)c1cc(-c2ccccc2)nc2ccccc12 | - | . | - | . | - | 73
Oc1ccc(COCc2ccccc2)c2cccnc12 | - | . | - | . | - | .
COc1ccc(/C=N/Nc2ccc(C(F)(F)F)cc2[N+](=O)[O-])cc1 | . | 45 | - | - | - | -
CC1=CC2C(C(O)CC3(C)C2CC(C)C32OCOC23COCO3)C2(C)C/C(=C\O)C(=O)C=C12 (stereo not given) | . | - | - | . | - | 113
Cc1noc(C)c1NC(=O)Nc1cccc2c1O[C@H](CN(C)Cc1ccccc1)[C@@H](C)CN([C@H](C)CO)C2=O | - | - | . | - | . | -
CC(=C/c1ccccc1)/C=N/n1c(-c2ccncc2)n[nH]c1=S | . | - | - | - | - | 64
CCN1CCN=C1Nc1ccccc1 | - | . | - | - | - | -
C[C@H](CO)N1C[C@H](C)[C@H](CN(C)S(=O)(=O)c2ccc(Cl)cc2)Oc2c(NC(=O)CCCCCC(=O)Nc3ccccc3N)cccc2C1=O | . | - | . | . | . | -
O=C(N/N=C/c1ccccc1Cl)c1n[nH]c2c1CCCC2 | . | - | - | 77 | - | -
COc1ccccc1NC(=O)COC(=O)c1cc2ccccc2cc1O | - | - | - | - | - | .
C[C@@H]1CCCCO[C@@H](CN(C)Cc2ccc(Cl)c(Cl)c2)[C@@H](C)CN([C@@H](C)CO)C(=O)c2cc(NC(=O)c3ccccc3)ccc2O1 | - | - | . | 66.5 | . | -
CO[C@H]1CN(C)C(=O)c2ccc(NS(C)(=O)=O)cc2OC[C@H](C)N(CC2CCOCC2)C[C@@H]1C | . | - | . | . | . | .
Cn1c(Cc2cccc3ccccc23)nnc1SCC(=O)N1CCN(c2ccccc2)CC1 | - | - | - | . | - | 63
CO[C@@H]1CN(C)C(=O)c2ccc(NS(=O)(=O)c3cccc(C)c3)cc2OC[C@@H](C)N(C(=O)Cc2cccnc2)C[C@H]1C | - | - | . | - | . | -
CC(=O)N1CC2(C1)[C@H](c1ccccc1)[C@H](CO)N2Cc1ccccc1F | . | - | . | - | . | .
COc1ccc(NS(=O)(=O)c2ccc(O)c(NC(=O)c3ccc(S(=O)(=O)N4CCCCCC4)cc3)c2)cc1 | - | - | - | - | - | -
COc1ccc(NC(=O)N2CCC3(CC2)CN(C(=O)CN2CCOCC2)[C@H](CO)c2[nH]c4cc(OC)ccc4c23)cc1 | . | - | . | . | . | .
C[C@@H]1CN([C@H](C)CO)S(=O)(=O)c2ccc(C#CC3CC3)cc2O[C@H]1CN(C)C(=O)C1CC1 | - | - | . | . | . | -
Cc1ccc(C(C(=O)NC2CCCC2)N(Cc2ccc(F)cc2)C(=O)c2snc(C(N)=O)c2N)o1 (stereo not given) | - | - | - | - | - | 65
c1ccc(-c2n[nH]c3ccccc23)cc1 | - | - | - | . | - | .
CN1CCN(C(=O)C[C@@H]2CC[C@H]3[C@@H](COc4ccc(NC(=O)C5CCCC5)cc4C(=O)N3C)O2)CC1 | . | - | . | - | . | .
CC1CCN(C(=O)c2cc3nc(-c4ccccc4)cc(-c4ccccc4)n3n2)CC1 | - | - | - | . | - | 77
O=C(Nc1nc(-c2ccccc2)cs1)c1ccccc1NS(=O)(=O)c1ccc(F)cc1 | . | - | - | 86 | - | 64
CCc1ccc(N(C(=O)Cn2nnc(-c3ccccc3)n2)C(C(=O)NC2CCCCC2)c2ccccn2)cc1 (stereo not given) | - | - | - | - | - | 80
SMILES | Cneo AK release | GSIS activator | CDK5 p35 inh | PAX8 reporter | dFosB activator | HIV Env fusion
COc1ccc(-c2cn3c(C)c(C(=O)Nc4ccncc4)sc3n2)cc1 | - | - | - | - | - | -
C[C@H]1CCCCO[C@H](CN(C)Cc2ccncc2)[C@@H](C)CN([C@@H](C)CO)C(=O)c2cc(N(C)C)ccc2O1 | - | - | . | - | . | -
N#C[C@@H]1[C@@H](c2ccc(-c3cccc(F)c3)cc2)[C@H](CO)N1C(=O)NC1CCCC1 | - | - | . | 89 | . | -
COc1cccc(-c2noc(C3CCCN(S(=O)(=O)c4cccc(Cl)c4C)C3)n2)c1 (stereo not given) | - | . | - | . | - | 112
COc1cccc(-c2nc(NCc3ccco3)c3ccccc3n2)c1O | - | 75.6 | - | . | - | .
Cc1ccc(Cl)cc1NC(=O)c1cc2ccccc2cc1O | - | - | - | 78 | - | ?
